Compound activity from PubChem.
Diaph inh CS = diaphorase inhibition or chemical oxidation counter-screen; diaphorase resazurin-to-resorufin fluorescence, NADH, 16 min; bacterial (C. kluyveri) enzyme, not human; inhibition, % at 20 µM; 0.69% of 190,000 active; AID 1217;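 active = primary screen inhibition at 20 µM above a set limit, cut at about 50% in these data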;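 also: plate controls were DMSO with full reaction for no effect and wells lacking NADH for full effect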
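Assay system – diaphorase enzyme from Clostridium kluyveri · Amount – diaphorase 0.14 U/mL (working solution) · Times – reaction incubation of 16 min at room temperature · Controls – No-NADH positive control and DMSO neutral control · Signal – resorufin fluorescence 544/590 nm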
HKDC1 inh = HKDC1 (human) hexokinase inhibition; inhibition, % at 20 µM; 0.16% of 340,000 active; recombinant HKDC1, G6PDH/diaphorase resazurin coupled fluorescence; Q2TB90; AID 493160;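 active = inhibition above about 35% when tested at 20 µM, limit read from the data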;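 also: plate controls were DMSO wells with enzyme for no effect and DMSO wells lacking enzyme for full effect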
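Assay system: in-house recombinant HK5 (HKDC1) enzyme. Input: HKDC1 at 5 µg/mL. Medium: Tris pH 8.0 buffer with MgCl2, Tween-20, BSA, BME. Dosing: single 20 µM dose. Schedule: 90 min reaction incubation at room temperature, dark. Signal: resazurin-to-resorufin fluorescence via G6PDH and diaphorase coupling, 525/613 nm. Controls: DMSO-enzyme wells negative, buffer-substituted wells positive.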
G6PDH counter = inhibits Leuconostoc G6PDH, flagging false hits in G6PDH-based assays; inhibition, % at 5 µM; 0.12% of 200,000 active; AID 1020; Purified L. mesenteroides G6PDH, diaphorase/resazurin coupled fluorescence, 45 min; in the data active = inhibition above about 50%
p97 inhibitor = blocks human p97 ATPase activity | P55072 | recombinant p97 ATPase, Kinase-Glo ATP luminescence, 3 h | inhibition, % at 8 µM | 0.42% of 220,000 active | AID 1481; in the data active = inhibition above about 15%;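 also: 0% = DMSO vehicle and 100% = wells lacking enzyme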
UBC9 SUMO inh = SUMOylation inhibition | P63279 | HTRF SUMOylation assay, SAE1/SAE2 + UBC9, in vitro | inhibition, % at 35 µM | 0.36% of 290,000 active; in the data active = inhibition above about 50%, passing the limit was not always enough; inconclusive = no clear call, values can overlap the other calls
p97 inh conf = human p97 ATPase inhibition, confirmation | shares compounds with p97 inhibitor | recombinant p97 ATPase, Kinase-Glo ATP luminescence | inhibition, % at 8 µM | 44% of 760 active | AID 1517;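 active = percent inhibition of p97 ATPase above a set limit, the primary screen's mean plus 3 SD, cut at about 15% in these data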;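 also: 0% = DMSO wells and 100% = wells lacking p97 protein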
Numbers without * were called inactive. Most compounds without a hit are left out; they make up all but 0.95% or so of the library.

How did Cc1ccc(NC(=O)CN(C)C(=O)CSc2nc3ccccc3c(=O)n2Cc2ccco2)cc1 do in these assays?
Diaph inh CS: 26; HKDC1 inh: 0; G6PDH counter: -4; p97 inhibitor: 19*; UBC9 SUMO inh: 2; p97 inh conf: 7

How did Nc1c(C(=O)N/N=C/c2cccnc2)oc2nc(-c3ccco3)cc(-c3ccco3)c12 do in these assays?
HKDC1 inh: 2; p97 inhibitor: 17*; UBC9 SUMO inh: 95*; p97 inh conf: 4

How did C=CCN(CC=C)C(=S)Nc1ccc2nsnc2c1 do in these assays?
Diaph inh CS: 19; HKDC1 inh: 3; G6PDH counter: 33; p97 inhibitor: 18*; UBC9 SUMO inh: 87; p97 inh conf: 4

Results for Cc1cccc(NC(=O)c2ccco2)c1C ?
HKDC1 inh: 0; UBC9 SUMO inh: -8

What do the screens show for `O=c1oc2ccccc2c2oc3cc(O)c(O)cc3c12`?
HKDC1 inh: 9; p97 inhibitor: 19*; UBC9 SUMO inh: 25; p97 inh conf: 22*

How did S=C(Nc1ccc2cn[nH]c2c1)Nc1ccc(Cl)cc1Cl do in these assays?
Diaph inh CS: 21; HKDC1 inh: 9; G6PDH counter: 12; p97 inhibitor: 6; UBC9 SUMO inh: 0

How did CCOC(=O)CSc1nnc(NC(=O)CCc2ccccc2)s1 do in these assays?
HKDC1 inh: -5; UBC9 SUMO inh: -10

What do the screens show for `CC(=O)c1c(C)[nH]c(C(=O)N(C)CC(=O)Nc2ccc(Cl)c(C(F)(F)F)c2)c1C`?
HKDC1 inh: -1; UBC9 SUMO inh: -14

Results for CN=c1scc(C)n1/N=C/c1cc(Br)c(O)c(OC)c1 ?
Diaph inh CS: 10; HKDC1 inh: 3; G6PDH counter: 1; p97 inhibitor: 7; UBC9 SUMO inh: -9

Results for COc1ccc2cc(/C=N/NC(=O)c3ccc(CN(c4ccc(C)c(C)c4)S(C)(=O)=O)cc3)c(Cl)nc2c1 ?
Diaph inh CS: 7; HKDC1 inh: -6; G6PDH counter: -34; p97 inhibitor: 2; UBC9 SUMO inh: 1

Results for Oc1cccc2cc3cccc(O)c3c(O)c12 ?
Diaph inh CS: 8; HKDC1 inh: -1; G6PDH counter: 6; p97 inhibitor: 15*; UBC9 SUMO inh: 12; p97 inh conf: 14

How did NS(=O)(=O)c1ccc(CCNc2ncnc3c2c(-c2ccccc2)cn3-c2ccc(F)cc2)cc1 do in these assays?
Diaph inh CS: 26; HKDC1 inh: 6; G6PDH counter: -40; p97 inhibitor: 30*; UBC9 SUMO inh: -17; p97 inh conf: 24*

Results for CN(C)S(=O)(=O)c1cccc(NC(=O)c2cc(-c3cccs3)nn2-c2ccccc2)c1 ?
Diaph inh CS: 8; HKDC1 inh: -7; G6PDH counter: 13; p97 inhibitor: 26*; UBC9 SUMO inh: -20; p97 inh conf: 5

What do the screens show for `COc1ccccc1CNC(=O)COC(=O)c1ccc(C)c(S(=O)(=O)N2CCCCC2)c1`?
HKDC1 inh: -3; UBC9 SUMO inh: -8

What do the screens show for `Cc1onc(C(=O)NC2CCCCC2)c1[N+](=O)[O-]`?
HKDC1 inh: -6; UBC9 SUMO inh: -3

What do the screens show for `CCc1ccccc1NC(=O)c1cccc(NC(=O)/C=C/c2ccco2)c1`?
Diaph inh CS: 6; HKDC1 inh: -13; G6PDH counter: 2; p97 inhibitor: 1; UBC9 SUMO inh: 16

Results for CC(C)c1nnc(NC(=O)C2CCCCC2)s1 ?
Diaph inh CS: 3; HKDC1 inh: -2; G6PDH counter: 9; p97 inhibitor: 16*; UBC9 SUMO inh: 3; p97 inh conf: 2

What do the screens show for `CCCCC#Cc1cncc(C(=O)NN)c1`?
HKDC1 inh: -2; p97 inhibitor: -1; UBC9 SUMO inh: 5

Results for Oc1ccccc1Nc1nc(NCc2ccccc2)c2ccccc2n1 ?
Diaph inh CS: -42; HKDC1 inh: -2; G6PDH counter: 14; p97 inhibitor: 26*; UBC9 SUMO inh: -12; p97 inh conf: 31*

What do the screens show for `COc1cccc(NC(=O)CN(C)CC(=O)Nc2ccc(C)c([N+](=O)[O-])c2)c1`?
HKDC1 inh: -2; UBC9 SUMO inh: 0

How did CCc1ccc(OC2=NS(=O)(=O)c3ccccc32)cc1 do in these assays?
Diaph inh CS: -10; HKDC1 inh: -4; G6PDH counter: -3; p97 inhibitor: 0; UBC9 SUMO inh: -15

How did COC(=O)C(N)Cc1ccc(O)c(O)c1 (centres undefined) do in these assays?
Diaph inh CS: 43; HKDC1 inh: -10; G6PDH counter: 41; p97 inhibitor: 2; UBC9 SUMO inh: 9

What do the screens show for `CC(C)=CCc1c(O)cc2c(c1O)C(=O)CC(c1ccccc1)O2` (centres undefined)?
HKDC1 inh: 1

What do the screens show for `N#CC(c1nc2ccccc2nc1N1CCCC1)S(=O)(=O)c1ccccc1` (centres undefined)?
Diaph inh CS: 53*; HKDC1 inh: 6; G6PDH counter: 29; p97 inhibitor: 17*; UBC9 SUMO inh: 99; p97 inh conf: 4

How did CCCCn1c(NC(=O)c2ccc(Br)o2)c(S(=O)(=O)c2ccccc2)c2nc3ccccc3nc21 do in these assays?
Diaph inh CS: 25; HKDC1 inh: 2; G6PDH counter: 9; p97 inhibitor: 46*; p97 inh conf: 22*

How did O=C(O)c1cccc(NS(=O)(=O)c2ccc(Oc3ccc(S(=O)(=O)Nc4cccc(C(=O)O)c4)cc3)cc2)c1 do in these assays?
HKDC1 inh: 3

Results for CCN(CC(=O)Nc1c(F)cccc1F)C(=O)c1cc(S(=O)(=O)N2CCOCC2)ccc1N1CCCC1 ?
HKDC1 inh: 7

Results for Cc1ccc(NC(=O)COC(=O)CCc2nc3ccccc3c(=O)[nH]2)cc1Cl ?
Diaph inh CS: 13; HKDC1 inh: -1; G6PDH counter: -1; p97 inhibitor: 16*; UBC9 SUMO inh: 4; p97 inh conf: 1

What do the screens show for `O=C(CCCN1C(=O)/C(=C/c2ccco2)SC1=S)Nc1cccc(C(=O)O)c1`?
HKDC1 inh: 5; p97 inhibitor: 33*; UBC9 SUMO inh: 64*; p97 inh conf: 7

What do the screens show for `Cc1ccc(S(=O)(=O)CCC(=O)Nc2ccc(S(=O)(=O)N(C)C)cc2)cc1`?
Diaph inh CS: 2; G6PDH counter: 1; p97 inhibitor: 2; UBC9 SUMO inh: -1

How did N=c1c(C(=O)NCc2ccccc2)cc2c(=O)n3ccccc3nc2n1Cc1ccco1 do in these assays?
Diaph inh CS: 68*; HKDC1 inh: 6; G6PDH counter: -1; p97 inhibitor: 23*; UBC9 SUMO inh: 46; p97 inh conf: 13

What do the screens show for `Cc1ccccc1-c1n[nH]c(=S)n1/N=C/C=C/c1ccco1`?
HKDC1 inh: 11; p97 inhibitor: 8; UBC9 SUMO inh: 47

Results for Cc1cc(=O)n(CCCc2ccccc2)[nH]1 ?
HKDC1 inh: 4
